Paper PMC10652724 (ACS Omega, 2023)

Experiments:
[1] = nitrofuran metabolite; cited from earlier work
[2] = In vitro cytotoxicity, Cell Counting Kit-8; assay type: cell-based; details: bovine, MDBK cells (Madin–Darby bovine kidney)
Outline: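 MDBK cells (1 × 10^4 cells/mL) incubated at 37°C for 72 h with test compound in […] twofold serial dilutions, 100 down to 0.39 μg/mL. Cell Counting Kit-8 added; OD450 read before and after a further 4 h incubation. Done in three replicates. CC50 from nonlinear regression curve fit, reported as mean ± SD.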

T. b. brucei GUTat3.1 = test: In vitro trypanocidal activity, bloodstream forms, CellTiter-Glo; assay type: cell-based, Trypanosoma brucei brucei
T. b. gambiense IL1922 = test: as above; assay type: cell-based, Trypanosoma brucei gambiense
T. b. rhodesiense IL1501 = test: as above; assay type: cell-based, Trypanosoma brucei rhodesiense
T. equiperdum IVM-t1 = test: as above; assay type: cell-based, Trypanosoma equiperdum
T. evansi Tansui = test: as above; assay type: cell-based, Trypanosoma evansi
T. congolense IL3000 [3] = test: as above; assay type: cell-based, Trypanosoma congolense
T. congolense IL3000 [4] = details: T. congolense IL3000 infected mice, cited from earlier work

Q: For NN1CC(=O)NC1=O [1-aminihydantoin, 1-aminohydantoin], which “metabolite present in edible pig tissues” value [1] is on record?
A: The value was 3 to 8 µg/kg.

Q: For O=C1CN(/N=C/c2ccc([N+](=O)[O-])o2)C(=O)N1 [Nitrofurantoin, nitrofurantoin], which CC50 at 72 h [2] is on record?
A: Its CC50 at 72 h is 73 ± 36.1 µM.

Q: What about the “Selectivity index (SI)” value (T. b. brucei GUTat3.1; CC50 of MDBK/IC50 of Tbb GuTat3.1) of the same molecule?
A: Its value is 48.

Q: And the IC50 (T. b. brucei GUTat3.1; Trypanosoma brucei, 72 h, read-out: trypanocidal activity IC50 ± SD)?
A: The IC50 was 1.51 ± 0.03 µM.

Q: And the “Selectivity index (SI)” value (T. b. gambiense IL1922; CC50 of MDBK/IC50 of Tbg IL1922)?
A: Its value is 39.

Q: And the IC50 (T. b. gambiense IL1922; Trypanosoma brucei, GAMBIENSE, 72 h, read-out: trypanocidal activity IC50 ± SD)?
A: The IC50 was 1.85 ± 0.23 µM.

Q: What about the “Selectivity index (SI)” value (T. b. rhodesiense IL1501; CC50 of MDBK/IC50 of Tbr IL1501) of the same molecule?
A: Its value is 43.

Q: What about the IC50 (T. b. rhodesiense IL1501; Trypanosoma brucei, RHODESIENSE, 72 h, read-out: trypanocidal activity IC50 ± SD) of the same molecule?
A: Its IC50 is 1.69 ± 0.2 µM.

Q: And the “Selectivity index (SI)” value (T. equiperdum IVM-t1; CC50 of MDBK/IC50 of Teq IVM-t1)?
A: Its value is 50.

Q: What about the IC50 (T. equiperdum IVM-t1; Trypanosoma equiperdum, 72 h, read-out: trypanocidal activity IC50 ± SD) of the same molecule?
A: Its IC50 is 1.45 ± 0.03 µM.

Q: What about the “Selectivity index (SI)” value (T. evansi Tansui; CC50 of MDBK/IC50 of Tev Tansui) of the same molecule?
A: Its value is 44.

Q: And the IC50 (T. evansi Tansui; Trypanosoma evansi, 72 h, read-out: trypanocidal activity IC50 ± SD)?
A: Its IC50 is 1.67 ± 0.07 µM.

Q: What about the “Selectivity index (SI)” value (T. congolense IL3000 [3]; CC50 of MDBK/IC50 of Tc IL3000) of the same molecule?
A: Its value is 174.

Q: What about the IC50 (T. congolense IL3000 [3]; Trypanosoma congolense, 72 h, read-out: trypanocidal activity IC50 ± SD) of the same molecule?
A: The IC50 was 0.42 ± 0.05 µM.

Q: What about the minimum effective dose (T. congolense IL3000 [4]) of the same molecule?
A: Its minimum effective dose is 30 mg/kg.

Q: And the survival and cure (T. congolense IL3000 [4]; dose ≥30 mg/kg)?
A: The survival and cure was 100%.
